We go through four compounds from ChEMBL document CHEMBL4257540, “Structure-based virtual screening and ADME/T-based prediction analysis for the discovery of novel antifungal CYP51 inhibitors” (Medchemcomm, 2018).

Structures are written as SMILES. ≈ marks a conversion by molar mass, not a printed value.

Broadly, the MIC is the lowest concentration that inhibits growth of the organism.

The subject of one data set is Nakaseomyces glabratus. As to the kind of experiment: Antifungal activity against Candida glabrata ATCC 0001 by broth microdilution method. The class given is functional. The procedure, abridged:
(§1)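 MIC per NCCLS broth microdilution. Fungi incubated at 35 °C and growth checked daily. Fluconazole served as positive control.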

Data set [1] relates to Candida albicans. Nature of the data set: Antifungal activity against fluconazole-resistant Candida albicans 100 by broth microdilution method. The class given is functional. The method, boiled down: (§2)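 Broth microdilution MIC per NCCLS guidelines; strains from a Chinese medical fungus preservation centre and Shenyang Pharmaceutical University. Cultures kept at 35 °C with daily growth observation.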

Data set [2] has as its target T1, Lanosterol 14-alpha demethylase (Candida albicans (strain SC5314 / ATCC MYA-2876) (Yeast), UniProt P10613). Nature of the data set: Inhibition of CYP51 in Candida albicans SC5314 assessed as unidentified sterol content at 8 ug/ml after 16 hrs by GC/MS analysis (reference value: 5.8%). Also noted: scale not given: the % may be the effect or the level left. Conditions: candida albicans sc5314, 16 h.

In another data set the test system is Pichia kudriavzevii. As to the kind of experiment: Antifungal activity against Candida krusei ATCC 6258 by broth microdilution method. The class given is functional. The method, boiled down: as §1
The test system of data set [3] is Candida albicans. Nature of the data set: Antifungal activity against fluconazole-resistant Candida albicans 103 by broth microdilution method. It counts as functional. The procedure, abridged: as §2
For orientation: Dilution methods test growth across graded concentrations, often in twofold steps.

Data set [4] concerns the target T1, Lanosterol 14-alpha demethylase. Nature of the data set: Inhibition of CYP51 in Candida albicans SC5314 assessed as ergosterol content at 8 ug/ml after 16 hrs by GC/MS analysis (reference value: 90.3%). Details: scale not given: the % may be the effect or the level left. Conditions: candida albicans sc5314, 16 h.
Data set [5] has the same target. Nature of the data set: Inhibition of CYP51 in Candida albicans SC5314 assessed as obtusifoliol content at 8 ug/ml after 16 hrs by GC/MS analysis relative to control. Details: scale not given: the % may be the effect or the level left. The conditions noted are these: candida albicans sc5314, 16 h.
The subject of data set [6] is Candida albicans. As to the kind of experiment: Antifungal activity against Candida albicans ATCC 10231 by broth microdilution method. The class given is functional. The procedure, abridged: as §2
For data set [7], the target named is T1, Lanosterol 14-alpha demethylase. As to the kind of experiment: Inhibition of CYP51 in Candida albicans SC5314 assessed as lanosterol content at 8 ug/ml after 16 hrs by GC/MS analysis (reference value: 3.9%). Conditions: candida albicans sc5314, 16 h. Details: scale not given: the % may be the effect or the level left.
In the next data set the test system is Candida tropicalis. As to the kind of experiment: Antifungal activity against Candida tropicalis ATCC 1369 by broth microdilution method. It counts as functional. The procedure, abridged:
as §1

A further data set has as its system Aspergillus fumigatus. As to the kind of experiment: Antifungal activity against Aspergillus fumigatus KM8001 by broth microdilution method. The class given is functional. The procedure, abridged: as §1
For data set [8], the target named is T1, Lanosterol 14-alpha demethylase. As to the kind of experiment: Inhibition of CYP51 in Candida albicans SC5314 assessed as eburicol content at 8 ug/ml after 16 hrs by GC/MS analysis relative to control. Also noted: scale not given: the % may be the effect or the level left. The conditions noted are these: candida albicans sc5314, 16 h.

T1 sequence (P10613 whole entry): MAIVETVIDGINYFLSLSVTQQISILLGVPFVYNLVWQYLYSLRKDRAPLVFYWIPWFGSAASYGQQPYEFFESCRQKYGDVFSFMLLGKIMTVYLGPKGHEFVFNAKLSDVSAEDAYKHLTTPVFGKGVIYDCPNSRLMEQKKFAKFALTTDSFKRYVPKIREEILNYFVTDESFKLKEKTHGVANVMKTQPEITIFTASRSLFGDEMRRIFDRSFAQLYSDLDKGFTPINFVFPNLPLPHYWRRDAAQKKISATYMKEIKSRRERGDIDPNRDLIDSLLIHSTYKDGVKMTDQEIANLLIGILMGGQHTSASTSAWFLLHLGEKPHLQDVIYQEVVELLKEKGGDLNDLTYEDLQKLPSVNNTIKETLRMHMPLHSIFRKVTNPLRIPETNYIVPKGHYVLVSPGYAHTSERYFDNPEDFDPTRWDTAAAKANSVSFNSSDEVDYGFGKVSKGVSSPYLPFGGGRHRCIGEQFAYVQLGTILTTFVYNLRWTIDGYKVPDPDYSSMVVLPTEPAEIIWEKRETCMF

As for `Nc1c(/C=N/NC(=O)c2ccncc2)ccc2c1C(=O)c1ccccc1C2=O`, the MIC against Nakaseomyces glabratus was found to be 8 µg/mL (≈ 21.6 µM); in the data set with Candida albicans [1], 8 µg/mL (≈ 21.6 µM); against Pichia kudriavzevii it was 4 µg/mL (≈ 10.8 µM); against Candida albicans [3], 16 µg/mL (≈ 43.2 µM); in the data set on Candida albicans [6], 8 µg/mL (≈ 21.6 µM); against Candida tropicalis, 2 µg/mL (≈ 5.4 µM). For the same compound, the MIC in the data set on Aspergillus fumigatus stood at 16 µg/mL (≈ 43.2 µM). For the same compound, the Activity in data set [2] was found to be 4.3%; in data set [4], 4.6%; in data set [5], 7.4%; in data set [7], 20.3%; in [8], 63.4%.

For `COc1cccc(NC(=S)N(CCN(C)C)[C@@H](C)c2ccncc2)c1`, the MIC in the data set with Nakaseomyces glabratus stood at 2 µg/mL (≈ 5.58 µM); against Candida albicans [1] it was 8 µg/mL (≈ 22.3 µM); in the data set on Pichia kudriavzevii, 4 µg/mL (≈ 11.2 µM); against Candida albicans [3] it was 4 µg/mL (≈ 11.2 µM); in the data set with Candida albicans [6], 4 µg/mL (≈ 11.2 µM); in the data set on Candida tropicalis it was 4 µg/mL (≈ 11.2 µM). Also, in the data set with Aspergillus fumigatus, the MIC was found to be 8 µg/mL (≈ 22.3 µM). Besides, the Activity is listed as 5.7% in [2]; 5.8% in data set [4]; 7.1% in [5]; 22.4% in [7]; 59% in data set [8].

`OC(Cn1cncn1)(Cn1cncn1)c1ccc(F)cc1F` [FLUCONAZOLE]: the minimal inhibitory concentration (MIC) against Nakaseomyces glabratus was 2 µg/mL (≈ 6.53 µM); with Candida albicans [1], more than 64 µg/mL; against Pichia kudriavzevii it was 2 µg/mL (≈ 6.53 µM); in the data set on Candida albicans [3], more than 64 µg/mL; against Candida albicans [6], 4 µg/mL (≈ 13.1 µM); in the data set on Candida tropicalis, 2 µg/mL (≈ 6.53 µM). In addition, it took 32 µg/mL (≈ 104 µM) to inhibit growth against Aspergillus fumigatus (MIC). The Activity in data set [2] is 4.1%; in data set [4], 2.5%; in data set [5], 6.3%; in data set [7], 19.9%; in data set [8], 67.2%.

With `O=C(NCCc1ccncc1)c1cnc2c(F)cccc2c1O`, the MIC against Nakaseomyces glabratus worked out at 4 µg/mL (≈ 12.8 µM); with Candida albicans [1], 8 µg/mL (≈ 25.7 µM); in the data set on Pichia kudriavzevii, 8 µg/mL (≈ 25.7 µM); against Candida albicans [3], 16 µg/mL (≈ 51.4 µM); against Candida albicans [6], 8 µg/mL (≈ 25.7 µM); with Candida tropicalis, 16 µg/mL (≈ 51.4 µM). Moreover, the MIC with Aspergillus fumigatus is 16 µg/mL (≈ 51.4 µM). The Activity was 4.9% in data set [2]; 9.1% in data set [4]; 8.2% in data set [5]; 23.1% in data set [7]; 54.7% in data set [8].
